Assay results published in ChEMBL document CHEMBL5226322, “Harnessing the Role of HDAC6 in Idiopathic Pulmonary Fibrosis: Design, Synthesis, Structural Analysis, and Biological Evaluation of Potent Inhibitors” (J Med Chem, 2021).
Activity calls are given as the source filed them. No cut-off for these calls is given here.

Assays:
[1] = biological target: T1, Histone deacetylase 1 (Homo sapiens, UniProt Q13547); assay: Inhibition of human recombinant HDAC1 using ZMAL (Z-(Ac)Lys-AMC) as fluorogenic substrate incubated for 120 mins by microplate reader assay
[2] = biological target: T2, Protein deacetylase HDAC6 (Homo sapiens, UniProt Q9UBN7); assay: Inhibition of human recombinant HDAC6 using ZMAL (Z-(Ac)Lys-AMC) as fluorogenic substrate incubated for 120 mins by microplate reader assay
T2 sequence (Q9UBN7 whole entry): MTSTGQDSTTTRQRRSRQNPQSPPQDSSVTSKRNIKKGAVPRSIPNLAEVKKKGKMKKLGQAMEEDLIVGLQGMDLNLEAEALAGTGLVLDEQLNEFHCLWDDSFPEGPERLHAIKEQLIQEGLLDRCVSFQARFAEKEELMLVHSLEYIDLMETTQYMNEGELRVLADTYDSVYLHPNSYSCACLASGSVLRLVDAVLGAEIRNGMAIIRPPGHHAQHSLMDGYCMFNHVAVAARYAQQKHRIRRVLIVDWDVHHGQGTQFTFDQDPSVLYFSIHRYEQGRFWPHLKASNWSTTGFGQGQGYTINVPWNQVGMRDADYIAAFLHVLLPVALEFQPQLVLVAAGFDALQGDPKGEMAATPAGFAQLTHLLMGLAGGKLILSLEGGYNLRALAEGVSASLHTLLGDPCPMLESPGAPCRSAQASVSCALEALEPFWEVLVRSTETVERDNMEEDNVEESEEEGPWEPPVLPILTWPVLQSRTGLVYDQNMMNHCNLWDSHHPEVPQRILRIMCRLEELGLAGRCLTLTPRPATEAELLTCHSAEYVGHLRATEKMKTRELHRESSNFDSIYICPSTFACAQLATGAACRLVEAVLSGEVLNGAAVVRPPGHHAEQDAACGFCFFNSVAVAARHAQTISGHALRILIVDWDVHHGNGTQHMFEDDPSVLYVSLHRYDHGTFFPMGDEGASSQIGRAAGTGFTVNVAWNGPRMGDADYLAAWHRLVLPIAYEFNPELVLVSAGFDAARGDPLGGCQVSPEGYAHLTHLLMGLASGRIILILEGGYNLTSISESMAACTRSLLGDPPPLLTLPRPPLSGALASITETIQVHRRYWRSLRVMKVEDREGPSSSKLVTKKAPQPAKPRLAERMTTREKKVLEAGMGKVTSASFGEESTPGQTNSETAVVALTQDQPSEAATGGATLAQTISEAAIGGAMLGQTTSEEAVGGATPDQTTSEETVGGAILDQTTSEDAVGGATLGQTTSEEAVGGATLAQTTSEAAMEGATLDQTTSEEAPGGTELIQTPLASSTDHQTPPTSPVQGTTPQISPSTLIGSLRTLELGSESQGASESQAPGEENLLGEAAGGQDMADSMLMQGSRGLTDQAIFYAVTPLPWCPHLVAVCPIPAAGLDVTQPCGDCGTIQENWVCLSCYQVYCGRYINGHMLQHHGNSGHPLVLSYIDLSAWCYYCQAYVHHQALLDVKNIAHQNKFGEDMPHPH

[3] = biological target: T1, Histone deacetylase 1; assay: Inhibition of HDAC1 in human NB-4 cells assessed as increase in acetylation of histone H3 at 5 uM incubated for 30 hrs by western blot analysis; format: cell-based
Summary of the method: (§1)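 Whole lysates (35 μg) and acid-extracted histones (2 μg) run on SDS-PAGE and blotted for acetylated tubulin or acetyl-histone H3; GAPDH or H4 as loading controls.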

[4] = biological target: T3, Protein deacetylase HDAC6 (Homo sapiens) (UniProt Q9UBN7); assay: Inhibition of HDAC6 in human U87 cells assessed as increase in acetylation of alpha-tubulin at 5 uM incubated for 30 hrs by western blot analysis; format: cell-based; summary of the method: as §1
T3 sequence (whole entry): T2 sequence (Q9UBN7 whole entry)

[5] = biological target: T3, Protein deacetylase HDAC6 (Homo sapiens); assay: Inhibition of HDAC6 in human NB-4 cells assessed as increase in acetylation of alpha-tubulin at 5 uM incubated for 30 hrs by western blot analysis; format: cell-based; summary of the method: as §1
[6] = biological target: T1, Histone deacetylase 1; assay: Inhibition of HDAC1 in human U87 cells assessed as increase in acetylation of histone H3 at 5 uM incubated for 30 hrs by western blot analysis; format: cell-based; summary of the method: as §1
[7] = Inhibition of spheroid count in IPF patient derived human Airway basal cell incubated for 14 days by Bright-field microscopy analysis; format: functional, cell-based
Summary of the method: (§2)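 Airway basal cells from bronchial brushings of IPF patients, 10⁴ cells in Matrigel on transwell inserts with 1:1 BEGM/DMEM. Treated 14 days (1–50 nM per methods; 0.1–50 nM per legend), medium changed every 7 days.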

[8] = Inhibition of cell proliferation in IPF patient derived human Airway basal cell incubated for 14 days by MTT assay; format: functional, cell-based; settings: 336 h
Summary of the method: (§3)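 IPF patient airway basal cell 3D organoid cultures (10⁴ cells in Matrigel, 1:1 BEGM/DMEM) treated 14 days at 1–50 nM, medium changed weekly. Proliferation read by colorimetric MTT on day 14. Mean ± SEM of triplicates, n=3; repeated-measures ANOVA/Friedman test. Reported IC50 is the mean of the count-based and MTT-based IC50s.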

[9] = tested on: Airway basal cell; assay: Inhibition of cell proliferation in IPF patient derived human Airway basal cell at 20 to 50 nM incubated for 14 days by MTT assay; format: functional, cell-based; settings: dose 20-50 nM, time 14.0 day; summary of the method: as §3
[10] = tested on: Airway basal cell; assay: Inhibition of spheroid count in IPF patient derived human Airway basal cell assessed as reduction in sphere count at 20 to 50 nM incubated for 14 days by Bright-field microscopy analysis; format: functional, cell-based; settings: dose 20-50 nM, time 14.0 day; summary of the method: as §2
[11] = species: Homo sapiens; assay: Inhibition of broncho-sphere formation in IPF patient derived human lung organoid assessed as inhibition of 3D organoid formation at 0.1 to 50 nM incubated for 14 days by Bright-field microscopy analysis; format: functional; settings: dose 0.1-50 nM, time 14.0 day; summary of the method: as §2
[12] = biological target: T4, Histone deacetylase 8 (Homo sapiens, UniProt Q9BY41); assay: Inhibition of human recombinant HDAC8 using FLUOR DE LYS fluorometric substrate pre-incubated for 15 mins and followed by substrate addition and measured after 60 mins by microplate reader assay
T4 sequence (Q9BY41 whole entry): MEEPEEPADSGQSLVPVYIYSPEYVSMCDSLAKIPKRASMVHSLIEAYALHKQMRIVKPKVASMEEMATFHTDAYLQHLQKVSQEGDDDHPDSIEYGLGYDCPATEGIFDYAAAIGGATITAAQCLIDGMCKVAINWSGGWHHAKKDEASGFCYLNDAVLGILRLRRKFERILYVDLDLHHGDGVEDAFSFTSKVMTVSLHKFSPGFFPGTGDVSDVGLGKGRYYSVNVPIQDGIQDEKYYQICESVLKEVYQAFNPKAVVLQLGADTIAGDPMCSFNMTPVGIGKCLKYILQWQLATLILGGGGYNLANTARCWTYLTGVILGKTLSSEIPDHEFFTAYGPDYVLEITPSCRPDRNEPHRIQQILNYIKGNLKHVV
Summary of the method: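 Recombinant human HDAC8 at 0.45 U/reaction with 0.5% DMSO; DMSO-only enzyme served as control. Enzyme preincubated 15 min with compound, then Fluor de Lys substrate added (50 μM final) for 1 h at 30 °C. Quenched with 2 μM TSA in Developer II for a further 1 h at 30 °C. Fluorescence read at ex 370/em 450 nm. IC50 from nonlinear dose-response fit.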

[13] = biological target: T3, Protein deacetylase HDAC6 (Homo sapiens); assay: Inhibition of HDAC6 in human U2OS cells assessed as increase in acetylation of alpha-tubulin at 5 uM incubated for 30 hrs by western blot analysis; format: cell-based; summary of the method: as §1
[14] = tested on: NIH3T3; assay: Cytotoxicity in mouse NIH3T3 cells assessed as reduction in cell viability at 5 uM incubated for 24 hrs by neutral red uptake method based UV/visible spectrophotometer analysis; format: toxicity; settings: nih3t3, 24 h
Summary of the method: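 NIH3T3 fibroblasts grown in DMEM with 10% FCS, L-glutamine/pen-strep and non-essential amino acids at 37 °C, 5% CO2. Monolayers exposed 24 h to compound diluted from a DMSO stock into medium. Neutral Red medium then added for 3 h at 37 °C. Dye extracted with acetic acid/ethanol desorb solution and absorbance read at 540 nm. Student's t-test, p<0.05.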

[15] = tested on: NIH3T3; assay: Cytotoxicity in mouse NIH3T3 cells assessed as reduction in cell viability at 1 uM incubated for 24 hrs by neutral red uptake method based UV/visible spectrophotometer analysis; format: toxicity; settings: nih3t3, 24 h
Summary of the method: (§4)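 NIH3T3 mouse fibroblasts grown in DMEM with 10% FCS, L-glutamine/pen-strep and non-essential amino acids (37 °C, 5% CO2). Exposed 24 h to compound diluted from a DMSO stock into medium. Viability measured by Neutral Red uptake: 3 h in NR medium, then acetic acid/ethanol desorb, absorbance at 540 nm. Student's t-test, p<0.05.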

[16] = tested on: NIH3T3; assay: Cytotoxicity in mouse NIH3T3 cells assessed as reduction in cell viability at 2 uM incubated for 24 hrs by neutral red uptake method based UV/visible spectrophotometer analysis; format: toxicity; settings: nih3t3, 24 h; summary of the method: as §4
[17] = tested on: NIH3T3; assay: Cytotoxicity in mouse NIH3T3 cells assessed as reduction in cell viability at 7.5 uM incubated for 24 hrs by neutral red uptake method based UV/visible spectrophotometer analysis; format: toxicity; settings: nih3t3, 24 h; summary of the method: as §4
[18] = tested on: NIH3T3; assay: Cytotoxicity in mouse NIH3T3 cells assessed as reduction in cell viability at 20 uM incubated for 24 hrs by neutral red uptake method based UV/visible spectrophotometer analysis; format: toxicity; settings: nih3t3, 24 h; summary of the method: as §4

T1 sequence (Q13547 whole entry): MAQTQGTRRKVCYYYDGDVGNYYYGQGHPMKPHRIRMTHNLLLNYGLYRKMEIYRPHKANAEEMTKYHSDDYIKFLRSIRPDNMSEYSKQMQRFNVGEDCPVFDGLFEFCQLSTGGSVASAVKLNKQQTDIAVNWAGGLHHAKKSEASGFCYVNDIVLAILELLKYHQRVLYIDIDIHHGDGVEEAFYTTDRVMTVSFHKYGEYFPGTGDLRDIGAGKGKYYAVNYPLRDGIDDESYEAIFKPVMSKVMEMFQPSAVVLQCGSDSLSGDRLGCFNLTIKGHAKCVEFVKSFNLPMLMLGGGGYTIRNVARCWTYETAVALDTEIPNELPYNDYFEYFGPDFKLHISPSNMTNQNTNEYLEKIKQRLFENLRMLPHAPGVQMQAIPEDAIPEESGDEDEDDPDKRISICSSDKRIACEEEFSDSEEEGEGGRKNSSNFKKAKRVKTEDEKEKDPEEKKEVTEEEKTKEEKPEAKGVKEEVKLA

CC1(C)c2ccccc2N(Cc2ccc(C(=O)NO)cc2)[C@@H]1c1cccnc1
IC50 [1]: 3380 nM
IC50 [2]: 71.3 nM

CC1(C)c2ccccc2N(Cc2ccc(C(=O)NO)cc2)[C@H]1c1cccnc1
IC50 [1]: 16200 nM
IC50 [2]: 90.6 nM

CC1(C)c2ccccc2N(Cc2ccc(C(=O)NO)s2)C1c1cccnc1 (racemic)
IC50 [1]: 6320 nM
IC50 [2]: 811 nM

CC(C)(C)OC(=O)N1CCC2(CC1)c1ccccc1N(Cc1ccc(C(=O)NO)cc1)C2c1cccnc1 (racemic)
IC50 [1]: 8100 nM
IC50 [2]: 152 nM

CC1(C)c2ccccc2N(Cc2ccc(C(=O)NO)cc2)C1c1ccccc1 (racemic)
IC50 [1]: 18700 nM
IC50 [2]: 166 nM

CN1CCC2(CC1)c1ccccc1N(Cc1ccc(C(=O)NO)cc1)C2c1cccc(Cl)c1 (racemic)
IC50 [1]: 8100 nM
IC50 [2]: 111 nM

CN1CCC2(CC1)c1ccccc1N(Cc1ccc(C(=O)NO)cc1)C2c1ccc(F)cc1 (racemic)
IC50 [1]: 6160 nM
inhibition [3]: inactive
inhibition [4]: Active
inhibition [5]: Active
inhibition [6]: inactive
IC50 [2]: 142 nM

COc1ccc2c(c1)C(C)(C)C(c1cccnc1)N2Cc1ccc(C(=O)NO)cc1 (racemic)
IC50 [1]: 5320 nM
IC50 [2]: 67.2 nM

CN1CCC2(CC1)c1ccccc1N(Cc1ccc(C(=O)NO)cc1)C2c1ccccc1 (racemic)
IC50 [7]: 2.55 nM
IC50 [1]: 4290 nM
inhibition [3]: inactive
inhibition [4]: Active
inhibition [5]: Active
inhibition [6]: inactive
IC50 [8]: 0.154 nM
inhibition [9]: Active
inhibition [10]: Active
IC50 [2]: 73.2 nM
inhibition [11]: Dose-Dependent Effect

CC1(C)c2ccccc2N(Cc2ccc(OCCCC(=O)NO)cc2)C1c1cccnc1 (racemic)
IC50 [1]: 1630 nM
IC50 [2]: 616 nM

CC1(C)c2ccccc2N(Cc2ccc(C(=O)NO)cc2)C1c1ccncc1 (racemic)
IC50 [7]: 4.35 nM
IC50 [1]: 10800 nM
inhibition [3]: inactive
inhibition [4]: Active
inhibition [5]: Active
inhibition [6]: inactive
IC50 [8]: 4.97 nM
inhibition [9]: Active
IC50 [12]: 4640 nM
inhibition [10]: Active
IC50 [2]: 61.1 nM
inhibition [11]: Dose-Dependent Effect
inhibition [13]: Active

CN1CCC2(CC1)c1ccccc1N(Cc1ccc(C(=O)NO)cc1)C2c1cccnc1 (racemic)
IC50 [1]: 7600 nM
IC50 [2]: 112 nM

CN1CCC2(CC1)c1ccccc1N(Cc1ccc(C(=O)NO)cc1)C2c1ccc(Cl)cc1 (racemic)
IC50 [1]: 3650 nM
IC50 [2]: 165 nM

O=C(CCCCCCC(=O)Nc1ccccc1)NO [VORINOSTAT]
Activity [14]: 31%
Activity [15]: 83%
Activity [16]: 62%
Activity [17]: 22%
Activity [18]: 7%
